Cneo AK release: Cryptococcus neoformans lysis via adenylate kinase release | actives 0.2% (n = 360,000) | lysis activity, % at 15 µM | C. neoformans lysis, adenylate kinase release luminescence, 4 h; normalised: neutral wells 0, clomiphene wells 100;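 active means mean lysis activity across replicates of at least 80%, whatever share of replicates individually reach that level; inactive means mean lysis activity below 80%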
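Signal: Adenylate kinase release luminescence | Assay system: Log-phase Cryptococcus neoformans yeast cells | Input: Cells at 5 × 10^6 per mL | Buffer or medium: Fresh YPD growth medium | Compound: Single dose | Schedule: Static 4 h at 37 °C with compound, 1 h detection | Controls: Clomiphene | Read-out: Luminescence rise reflecting yeast cell lysis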
CFTR F508del cor: CFTR F508del correction in bronchial cells. activity (quench increase), % at 7.58 µM. AID 720511. CFBE cells, YFP halide quenching; stimulated with forskolin plus potentiator P3; % fluorescence drop versus neutral controls. actives 0.36% (n = 350,000);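 active means mean added fluorescence quench of at least 8% versus neutral control, with both replicates also reaching 8%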;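 further: cells transiently co-express mutant CFTR-F508del with the halide-sensitive YFP; corrector assay measuring rescue of mutant channel to the surface after 24 h compound exposure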
rRNA inh HTS: selective bacterial rRNA inhibition in E. coli; E. coli WT GFP vs humanized-ribosome RFP mutants, fluorescence, 24 h; hits give low values; DMSO median 0, no signal -100; GFP signal change (wild-type ribosome), % (no concentration beside the values); actives 1.6% (n = 350,000);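 active means significant combined selectivity score with lowered wild-type GFP, culture density cut under 30%, mutant RFP and density less affected; inactive means any of these conditions unmet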
CaV13 ICDI inh: Disruptors of the CACNA1D IQ motif to Ca2+-dependent inactivation inhibitor domain association, primary screening, Förster resonance energy transfer in intact living …; HEK cells, CFP/YFP FRET ICDI-IQ, plate reader, 10 min; percent FRET-ratio fall versus neutral wells; inhibition, % at 12.3 µM; actives 0.098% (n = 340,000);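 active means mean replicate inhibition of at least 30% and at least 1% of replicates passing that level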;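 further: 0% = median of the neutral control wells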
Numbers without * were called inactive; . = not tested or not shown; + = active, no number. Hits are enriched below; roughly 1.7% of the tested compounds scored in any of these assays.

SMILES	Cneo AK release	CFTR F508del cor	rRNA inh HTS	CaV13 ICDI inh
Cc1noc(C)c1COc1ccc(C(=O)NNC(=O)c2ccccc2)cc1	.	9.6*	4.5	-15.4
CC(=O)c1c(C)[nH]c(C(=O)COC(=O)c2cc(S(=O)(=O)N(C)c3ccccc3)ccc2Cl)c1C	.	.	-27.8*	-3.0
O=S(=O)(Nc1ccccc1Cl)c1ccc(-c2ccccn2)s1	-2.6	-0.1	-36.6*	-4.5
COc1ccccc1C(=O)Nc1ccc2c(c1)OC[C@H](C)N(C(C)=O)C[C@H](C)[C@H](OC)CN(C)C2=O	101.0*	-0.8	-2.7	.
Cc1ccc([C@@H]2CC=C(C(=O)O)CN2S(=O)(=O)c2ccccc2C)cc1	-1.4	-2.9	-25.2*	-9.0
CCN(CC)S(=O)(=O)c1ccc(Cl)c(C(=O)NCc2ccco2)c1	.	5.6	7.7	-2.0
CCOC(=O)N1CCN(C(=O)COc2cccc3c2CCN(Cc2ccccc2C)C3=O)CC1	.	.	.	-4.3
CC(=O)Nc1ccc2c(c1)Cc1cc(N3C(=O)C=CC3=O)ccc1-2	0.7	-4.9	-27.8*	-6.2
C[C@H](CO)N1C[C@H](C)[C@@H](CN(C)Cc2ccccc2)Oc2ccc(NC(=O)Nc3ccc(F)cc3)cc2C1=O	9.4	1.6	-2.8	.
COc1ccccc1CNC(=O)C[C@@H]1C[C@@H]2c3cc(NC(=O)Nc4ccccc4F)ccc3O[C@@H]2[C@H](CO)O1	102.6*	-0.1	-1.6	.
COc1cc(/C=C2\SC(=S)N(CCC(=O)Nc3cccc(O)c3)C2=O)cc(OC)c1OC	-0.3	-0.9	1.8	-27.4
O=[N+]([O-])c1cccc(N=Nc2ccc(O)cc2O)c1	-1.2	4.1	-21.0*	-6.1
C[C@H]1CCCCO[C@@H](CN(C)C(=O)c2ccncc2)[C@@H](C)CN([C@@H](C)CO)C(=O)c2cc(NC(=O)c3ccncc3)ccc2O1	0.1	-0.3	1.0	.
COc1cccc(-c2ccc3c(c2)O[C@H](CN(C)C)[C@@H](C)CN([C@H](C)CO)S3(=O)=O)c1	-0.3	-1.2	1.4	.
O=C(Cc1csc(-c2ccccc2)n1)NCc1ccccc1F	.	-1.3	-8.8	38.1*
C[C@@H]1CN([C@@H](C)CO)C(=O)c2cc(-c3ccccc3F)cnc2O[C@H]1CN(C)Cc1cccc(C(=O)O)c1	5.5	0.0	1.3	.
O=C(NCc1nc(-c2ccc(C(F)(F)F)cc2)no1)Nc1cc(Cl)cc(Cl)c1	.	0.1	-46.9*	-4.4
S=C(NCc1cccs1)NCC1CCCO1 (stereo not drawn)	.	0.6	21.0	-3.2
COc1ccc(C(=O)NCC(c2ccco2)N2CCc3ccccc32)cc1 (stereo not drawn)	.	12.5*	5.8	-6.9
Cc1ccc(S(=O)(=O)Nc2cccc3c2O[C@@H](CN(C)CC2CCCCC2)[C@@H](C)CN([C@H](C)CO)C3=O)cc1	42.8	0.1	3.8	.
C=C[C@@H](C)[C@@H](OC(=O)Nc1ccc(OC)cc1)c1ccc(OCCO)cc1	-1.7	-4.6	.	.
Cc1ccc(C(=O)OC(C)C(=O)NC2CCCCC2C)s1 (stereo not drawn)	-0.4	-0.9	12.8	-2.4
Cc1ccc(S(=O)(=O)Nc2ccc3c(c2)CC(=O)N([C@H](C)CO)C[C@@H](C)[C@@H](CN(C)S(C)(=O)=O)O3)cc1	-0.8	-2.1	0.7	.
C=CCNC(=O)CSc1nc2cc(C(=O)OCC)ccc2n1CC	0.7	-0.5	-42.8*	-6.3
COc1ccc(C(=O)NNC(=S)NC(=O)c2cccc([N+](=O)[O-])c2)cc1	-5.1	1.3	-26.0*	2.5
COc1ccc(OCC2c3cc(OC)c(OC)cc3CCN2C(=O)C(C)C)cc1 (stereo not drawn)	.	3.6	-24.4*	7.3
Cc1ccc(Cn2c(N/N=C/c3ccncc3)nc3c2c(=O)n(C)c(=O)n3C)cc1	-4.6	-0.5	-10.1	-12.5
N=c1c(C(=O)NCC2CCCO2)cc2c(=O)n3ccccc3nc2n1Cc1ccccc1 (stereo not drawn)	-2.0	0.4	2.4	9.3
Cc1ccc(C(=O)N/N=C/c2cc(Br)ccc2O)cn1	-4.6	12.0*	-14.0	-2.7
CSCCC(NS(=O)(=O)c1ccccc1)C(=O)OCc1nc2ccsc2c(=O)[nH]1 (stereo not drawn)	21.5	1.5	1.8	-1.9

Screening data: PubChem BioAssay, Broad Institute
